Experimental data reported in ChEMBL document CHEMBL2046373, “Discovery of a potent thiadiazole class of histamine h3 receptor antagonist for the treatment of diabetes” (ACS Med Chem Lett, 2012).

Assays:
Histamine H3 receptor [1] = target: Histamine H3 receptor (Mus musculus, UniProt P58406); test: Displacement of [3H]-N-alpha-methylhistamine from mouse recombinant histamine H3 receptor after 30 mins by scintillation counting
Histamine H3 receptor [2] = target: Histamine H3 receptor (Homo sapiens, UniProt Q9Y5N1); test: Displacement of [3H]-N-alpha-methylhistamine from human recombinant histamine H3 receptor after 30 mins by scintillation counting
Cytochrome P450 3A4 [3] = target: T1, Cytochrome P450 3A4 (Homo sapiens, UniProt P08684); test: Inhibition of CYP3A4 under co-incubation conditions; type: ADME; settings: read-out: INH
Cytochrome P450 2C9 [4] = target: T2, Cytochrome P450 2C9 (Homo sapiens, UniProt P11712); test: Inhibition of CYP2C9 under preincubation conditions; type: ADME; settings: read-out: INH
Mus musculus [5] = test: Ex vivo receptor occupancy of histamine H3 receptor in ICR mouse brain cortex using [3H]- N-alpha-Methylhistamine at 30 mg/kg, po after 30 mins by scintillation counting; type: functional
Cytochrome P450 3A4 [6] = target: T1, Cytochrome P450 3A4; test: Inhibition of CYP3A4 under preincubation conditions; type: ADME; settings: read-out: INH
Cytochrome P450 2D6 [7] = target: T3, Cytochrome P450 2D6 (Homo sapiens, UniProt P10635); test: Inhibition of CYP2D6 under preincubation conditions; type: ADME
Cytochrome P450 2D6 [8] = target: T3, Cytochrome P450 2D6; test: Inhibition of CYP2D6 under co-incubation conditions; type: ADME; settings: read-out: INH
Cytochrome P450 2C9 [9] = target: T2, Cytochrome P450 2C9; test: Inhibition of CYP2C9 under co-incubation conditions; type: ADME; settings: read-out: INH
[10] = Ratio of drug level in brain to plasma in ICR mouse; type: ADME; settings: read-out: BPR
How it was run: (§1)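 ICR mice were given a single 30 mg/kg oral dose. Total brain and plasma concentrations were measured 4 h later, and the brain/plasma ratio was taken from these levels.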

hERG (KCNH2) = hERG (KCNH2) (Homo sapiens, UniProt Q12809); test: Inhibition of human ERG at 10 uM by high-throughput rubidium efflux assay
Mus musculus [11] = test: Antihyperglycemic activity in STZ-induced type 2 diabetic model of ICR mouse assessed as reduction of non-fasting blood glucose level at 30 mg/kg, po qd for 2 days; type: functional
How it was run: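 Streptozotocin-diabetic ICR mice (STZ 80 mg/kg ip; blood glucose 250–500 mg/dL) received oral dosing at 30 mg/kg once daily. Non-fasting glucose was read daily before each dose. Data are mean ± SEM, n = 12/group, compared with vehicle (0) controls.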

[12] = Drug level in ICR mouse brain at 30 mg/kg, po after 4 hrs; type: ADME, organism-based; set-up: dose 30 mg/kg, route oral; settings: read-out: Drug uptake; how it was run: as §1
[13] = Cmax in ICR mouse plasma at 30 mg/kg, po after 4 hrs; type: ADME, organism-based; set-up: dose 30 mg/kg, route oral; how it was run: as §1
Mus musculus [14] = test: Antihyperglycemic activity in po dosed STZ-induced type 2 diabetic model of ICR mouse assessed as reduction of HbA1c level administered qd for 12 days; type: functional, organism-based
How it was run: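 STZ diet-induced obese type 2 diabetic mice were dosed orally once daily for 12 days at 10 and 30 mg/kg. The end point was change in glycated hemoglobin (HbA1c), compared with vehicle (0) controls.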

[15] = AUC (0 to 6 hrs) in rat at 10 mg/kg, po; type: ADME, organism-based; set-up: time < 6 hr, dose 10 mg/kg, route oral; settings: plasma

T1 sequence (P08684 whole entry): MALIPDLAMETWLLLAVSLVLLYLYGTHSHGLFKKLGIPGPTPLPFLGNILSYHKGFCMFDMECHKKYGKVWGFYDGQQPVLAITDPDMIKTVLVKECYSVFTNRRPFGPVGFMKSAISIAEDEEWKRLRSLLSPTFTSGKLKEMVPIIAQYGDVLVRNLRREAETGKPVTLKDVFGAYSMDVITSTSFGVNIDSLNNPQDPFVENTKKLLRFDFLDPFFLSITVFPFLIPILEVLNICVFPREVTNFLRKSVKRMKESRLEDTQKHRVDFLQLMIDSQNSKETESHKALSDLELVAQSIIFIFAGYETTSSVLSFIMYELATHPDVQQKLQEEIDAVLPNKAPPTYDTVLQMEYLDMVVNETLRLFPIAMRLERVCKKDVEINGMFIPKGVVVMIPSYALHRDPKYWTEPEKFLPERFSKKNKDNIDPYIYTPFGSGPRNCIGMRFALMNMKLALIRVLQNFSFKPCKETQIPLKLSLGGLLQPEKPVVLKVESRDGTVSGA
Chain of Histamine H3 receptor (Homo sapiens, UniProt Q9Y5N1) (Q9Y5N1 whole entry): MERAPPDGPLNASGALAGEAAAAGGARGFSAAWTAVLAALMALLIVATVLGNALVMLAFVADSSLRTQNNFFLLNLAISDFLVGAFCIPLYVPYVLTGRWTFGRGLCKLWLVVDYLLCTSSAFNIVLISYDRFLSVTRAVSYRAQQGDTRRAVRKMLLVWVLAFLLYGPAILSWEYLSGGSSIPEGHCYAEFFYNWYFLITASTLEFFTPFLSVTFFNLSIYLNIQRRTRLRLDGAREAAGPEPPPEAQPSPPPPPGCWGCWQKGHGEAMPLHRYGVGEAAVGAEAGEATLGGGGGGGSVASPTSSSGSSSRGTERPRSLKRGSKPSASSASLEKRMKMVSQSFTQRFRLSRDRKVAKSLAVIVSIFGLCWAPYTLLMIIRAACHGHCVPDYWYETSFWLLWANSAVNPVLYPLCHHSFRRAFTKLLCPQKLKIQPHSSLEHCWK
T3 sequence (P10635 whole entry): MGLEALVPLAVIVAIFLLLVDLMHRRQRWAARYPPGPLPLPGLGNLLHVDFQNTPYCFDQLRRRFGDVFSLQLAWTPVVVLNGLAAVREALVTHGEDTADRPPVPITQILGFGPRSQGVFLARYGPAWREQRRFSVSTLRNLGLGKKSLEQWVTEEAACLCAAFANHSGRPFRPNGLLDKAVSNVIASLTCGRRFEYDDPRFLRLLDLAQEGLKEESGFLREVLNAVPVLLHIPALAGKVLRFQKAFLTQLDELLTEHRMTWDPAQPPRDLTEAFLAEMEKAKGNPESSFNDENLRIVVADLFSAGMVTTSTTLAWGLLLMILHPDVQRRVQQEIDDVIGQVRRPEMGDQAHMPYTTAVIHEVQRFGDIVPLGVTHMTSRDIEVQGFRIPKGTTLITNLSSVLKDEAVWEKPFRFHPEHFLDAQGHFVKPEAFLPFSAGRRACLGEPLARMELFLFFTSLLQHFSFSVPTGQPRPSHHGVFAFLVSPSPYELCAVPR
Chain of hERG (KCNH2) (Q12809 whole entry): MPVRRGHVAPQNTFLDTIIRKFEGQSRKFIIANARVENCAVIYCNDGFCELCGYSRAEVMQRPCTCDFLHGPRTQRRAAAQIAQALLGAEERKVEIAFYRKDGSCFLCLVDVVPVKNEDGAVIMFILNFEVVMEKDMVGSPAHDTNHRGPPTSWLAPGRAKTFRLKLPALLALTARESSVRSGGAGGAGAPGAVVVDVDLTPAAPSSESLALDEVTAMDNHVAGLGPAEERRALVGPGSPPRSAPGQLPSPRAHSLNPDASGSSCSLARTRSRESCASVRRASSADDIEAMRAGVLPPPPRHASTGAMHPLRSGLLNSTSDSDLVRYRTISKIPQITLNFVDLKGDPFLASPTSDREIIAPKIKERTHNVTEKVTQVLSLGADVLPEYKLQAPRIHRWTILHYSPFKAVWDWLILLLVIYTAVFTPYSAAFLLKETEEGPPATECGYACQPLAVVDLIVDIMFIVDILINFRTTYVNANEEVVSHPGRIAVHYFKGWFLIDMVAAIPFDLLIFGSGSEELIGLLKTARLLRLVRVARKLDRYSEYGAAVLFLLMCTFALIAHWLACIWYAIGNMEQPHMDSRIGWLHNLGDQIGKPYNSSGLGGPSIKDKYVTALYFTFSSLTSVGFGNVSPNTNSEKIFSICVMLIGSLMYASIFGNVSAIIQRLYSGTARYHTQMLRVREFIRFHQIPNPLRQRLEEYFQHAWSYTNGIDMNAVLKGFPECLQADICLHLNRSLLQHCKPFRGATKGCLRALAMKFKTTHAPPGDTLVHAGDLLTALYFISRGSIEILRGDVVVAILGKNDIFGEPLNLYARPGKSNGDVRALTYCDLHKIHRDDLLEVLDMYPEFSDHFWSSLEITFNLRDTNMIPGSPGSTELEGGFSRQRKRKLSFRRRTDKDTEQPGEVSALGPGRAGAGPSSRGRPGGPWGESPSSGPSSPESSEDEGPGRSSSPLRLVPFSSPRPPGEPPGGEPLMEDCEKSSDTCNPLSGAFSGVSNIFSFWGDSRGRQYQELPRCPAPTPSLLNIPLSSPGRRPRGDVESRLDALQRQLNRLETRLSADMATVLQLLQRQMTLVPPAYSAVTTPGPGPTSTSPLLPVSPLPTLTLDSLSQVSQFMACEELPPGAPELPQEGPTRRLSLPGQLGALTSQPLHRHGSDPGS
T2 sequence (P11712 whole entry): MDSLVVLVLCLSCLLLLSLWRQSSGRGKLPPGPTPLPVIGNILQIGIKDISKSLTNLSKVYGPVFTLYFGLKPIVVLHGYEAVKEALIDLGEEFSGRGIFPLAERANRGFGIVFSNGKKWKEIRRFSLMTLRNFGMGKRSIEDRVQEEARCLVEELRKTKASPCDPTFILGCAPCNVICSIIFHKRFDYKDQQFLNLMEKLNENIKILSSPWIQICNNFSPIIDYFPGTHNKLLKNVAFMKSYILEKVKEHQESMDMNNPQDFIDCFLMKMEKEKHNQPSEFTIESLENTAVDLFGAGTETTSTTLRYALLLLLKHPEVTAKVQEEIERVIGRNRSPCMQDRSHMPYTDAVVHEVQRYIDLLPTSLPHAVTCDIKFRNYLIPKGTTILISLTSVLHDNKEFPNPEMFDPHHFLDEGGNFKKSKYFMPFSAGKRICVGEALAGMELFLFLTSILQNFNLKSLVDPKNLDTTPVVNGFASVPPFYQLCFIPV
Chain of Histamine H3 receptor (Mus musculus, UniProt P58406) (P58406 whole entry): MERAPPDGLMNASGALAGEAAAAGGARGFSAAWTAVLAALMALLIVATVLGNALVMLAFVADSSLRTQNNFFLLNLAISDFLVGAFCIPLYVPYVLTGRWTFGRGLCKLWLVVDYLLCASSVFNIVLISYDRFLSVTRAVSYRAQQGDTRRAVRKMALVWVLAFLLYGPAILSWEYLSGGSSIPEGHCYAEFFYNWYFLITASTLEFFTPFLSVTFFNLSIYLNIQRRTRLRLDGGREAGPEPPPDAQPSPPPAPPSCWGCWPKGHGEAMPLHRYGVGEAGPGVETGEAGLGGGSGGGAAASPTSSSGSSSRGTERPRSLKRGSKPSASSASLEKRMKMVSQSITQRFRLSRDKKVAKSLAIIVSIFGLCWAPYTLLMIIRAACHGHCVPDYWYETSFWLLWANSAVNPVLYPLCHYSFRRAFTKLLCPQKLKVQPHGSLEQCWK

Row | Ki (Histamine H3 receptor [1]) | Ki (Histamine H3 receptor [2]) | SMILES | also measured
1 | 11 nM | 5 nM | c1ccc(C2CN(c3nnc(N4CCC(N5CCCCC5)CC4)s3)CCO2)nc1 (stereo in doubt; 5r) | 
2 | 56 nM | 66 nM | FC1CCCN(c2nnc(N3CCC(N4CCCCC4)CC3)s2)C1 (stereo unspecified) | 
3 | 55 nM | 53 nM | OC1(c2ccccn2)CCCN(c2nnc(N3CCC(N4CCCCC4)CC3)s2)C1 (stereo unspecified) | 
4 | 47 nM |  | O=C(Nc1nnc(N2CCC(N3CCCCC3)CC2)s1)NC1CCCC1 | 
5 | 4 nM | 3 nM | c1ccc(C2CN(c3nnc(N4CCC(N5CCCCC5)CC4)s3)CCO2)nc1 (single isomer, unassigned; enantiomer 2) [listing 1 of 2 here] | IC50 (Cytochrome P450 3A4 [3]): > 20000 nM; IC50 (Cytochrome P450 2C9 [4]): > 20000 nM; Activity (Mus musculus [5]): 74%; IC50 (Cytochrome P450 3A4 [6]): > 20000 nM; INH (Cytochrome P450 2D6 [7]): > 20 µM; IC50 (Cytochrome P450 2D6 [8]): > 20000 nM; IC50 (Cytochrome P450 2C9 [9]): > 20000 nM; Kp [10]: 0.016; inhibition at 10 µM (hERG (KCNH2)): 26%; Activity (Mus musculus [11]): 104.5 mg/dL; concentration at 4 h [12]: 24 ng/g; Cmax [13]: 1500 ng/mL
6 | 54 nM | 11 nM | COC1(c2ccccn2)CCCN(c2nnc(N3CCC(N4CCCCC4)CC3)s2)C1 (stereo unspecified) | 
7 | 7 nM | 4 nM | FC1(c2ccccn2)CCCN(c2nnc(N3CCC(N4CCCCC4)CC3)s2)C1 (stereo unspecified) | IC50 (Cytochrome P450 3A4 [3]): > 20000 nM; IC50 (Cytochrome P450 2C9 [4]): > 20000 nM; Activity (Mus musculus [5]): 92%; IC50 (Cytochrome P450 3A4 [6]): > 20000 nM; INH (Cytochrome P450 2D6 [7]): > 20 µM; IC50 (Cytochrome P450 2D6 [8]): > 20000 nM; IC50 (Cytochrome P450 2C9 [9]): > 20000 nM; Kp [10]: 0.227; inhibition at 10 µM (hERG (KCNH2)): 16%; Activity (Mus musculus [11]): 67.91 mg/dL; concentration at 4 h [12]: 674 ng/g; Cmax [13]: 2970 ng/mL
8 | 110 nM | 75 nM | c1ccc(C2CCCN(c3nnc(N4CCC(N5CCCCC5)CC4)s3)C2)cc1 (stereo unspecified) | 
9 | 77 nM | 67 nM | OC1(c2ncccn2)CCCN(c2nnc(N3CCC(N4CCCCC4)CC3)s2)C1 (stereo unspecified) | 
10 | 53 nM | 34 nM | O=C1N(c2nnc(N3CCC(N4CCCCC4)CC3)s2)CCN1C1CCCC1 | 
11 | 5 nM | 3 nM | C1=C(c2ccccn2)CCCN1c1nnc(N2CCC(N3CCCCC3)CC2)s1 | IC50 (Cytochrome P450 3A4 [3]): > 20000 nM; IC50 (Cytochrome P450 2C9 [4]): > 20000 nM; Activity (Mus musculus [5]): 85%; IC50 (Cytochrome P450 3A4 [6]): > 20000 nM; INH (Cytochrome P450 2D6 [7]): > 20 µM; IC50 (Cytochrome P450 2D6 [8]): > 20000 nM; IC50 (Cytochrome P450 2C9 [9]): > 20000 nM; inhibition at 10 µM (hERG (KCNH2)): 54%; concentration at 4 h [12]: 1040 ng/g; Cmax [13]: 1470 ng/mL

Continued, compound first:

Row | SMILES | Ki (Histamine H3 receptor [1]) | Ki (Histamine H3 receptor [2]) | also measured
12 | c1ccc(C2CN(c3nnc(N4CCC(N5CCCCC5)CC4)s3)CCO2)nc1 (single isomer, unassigned; enantiomer 2) [listing 2 of 2 here] |  |  | Activity (Mus musculus [14]): Dose-dependent effect
13 | O=C1CCCCN1c1nnc(N2CCC(N3CCCCC3)CC2)s1 | 120 nM | 120 nM | 
14 | c1ccc(C2CN(c3nnc(N4CCC(N5CCCCC5)CC4)s3)CCO2)nc1 (stereo in doubt; 5t) | 67 nM | 34 nM | 
15 | COC1CCCN(c2nnc(N3CCC(N4CCCCC4)CC3)s2)C1 (stereo unspecified) | 46 nM | 37 nM | 
16 | c1cnc(C2CN(c3nnc(N4CCC(N5CCCCC5)CC4)s3)CCO2)cn1 (stereo unspecified) | 16 nM | 8 nM | 
17 | C1=C(c2ccccn2)CN(c2nnc(N3CCC(N4CCCCC4)CC3)s2)CC1 | 49 nM | 12 nM | 
18 | C1=C(c2ncccn2)CN(c2nnc(N3CCC(N4CCCCC4)CC3)s2)CC1 | 44 nM | 14 nM | 
19 | OC1CCCN(c2nnc(N3CCC(N4CCCCC4)CC3)s2)C1 (stereo unspecified) | 68 nM | 46 nM | 
20 | FC1(F)CCN(c2nnc(N3CCC(N4CCCCC4)CC3)s2)C1 | 61 nM | 61 nM | AUC(0-t) at 6 h [15]: 545 ng·h/mL
21 | O=C1N(c2ccccc2)CCCN1c1nnc(N2CCC(N3CCCCC3)CC2)s1 | 32 nM | 30 nM | 
22 | CC1CN(c2nnc(N3CCC(N4CCCCC4)CC3)s2)CC(C)O1 (stereo unspecified) | 35 nM | 53 nM | AUC(0-t) at 6 h [15]: 4320 ng·h/mL
23 | FC1(F)CCN(c2nnc(N3CCC(N4CCCCC4)CC3)s2)CC1 | 18 nM | 15 nM | AUC(0-t) at 6 h [15]: 2490 ng·h/mL
